According to ChEMBL document CHEMBL2040715, “Discovery of a Potent HIV Integrase Inhibitor that Leads to a Prodrug with Significant anti-HIV Activity” (ACS Med Chem Lett, 2011):

Biological target: Human immunodeficiency virus type 1 integrase (Human immunodeficiency virus 1, UniProt Q7ZJM1)
Assay: Inhibition of HIV1 integrase-mediated strand transfer
Settings: not given

Human immunodeficiency virus type 1 integrase, sequence (Q7ZJM1 whole entry): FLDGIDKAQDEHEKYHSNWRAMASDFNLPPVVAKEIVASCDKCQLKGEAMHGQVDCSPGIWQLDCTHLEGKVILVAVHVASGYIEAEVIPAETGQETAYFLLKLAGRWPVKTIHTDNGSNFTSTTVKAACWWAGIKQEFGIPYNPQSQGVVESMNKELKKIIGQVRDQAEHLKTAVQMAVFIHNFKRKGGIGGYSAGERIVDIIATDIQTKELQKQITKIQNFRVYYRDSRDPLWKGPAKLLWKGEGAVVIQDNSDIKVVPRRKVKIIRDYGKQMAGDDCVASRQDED

Going from `CC(C)OC(=O)/C(O)=C/C(=O)c1cc(Cc2ccc(F)cc2F)cn(Cc2ccccc2F)c1=O` to `O=C(O)/C(O)=C/C(=O)c1cc(Cc2ccccc2)cn(Cc2ccccc2)c1=O`, the IC50 falls from over 475 nM to 70 nM. The second is the more potent here.

System: Human immunodeficiency virus 1
Assay: Antiviral activity against HIV1 infected in MAGI cells by beta-galactosidase reporter gene assay
Assay type: functional, organism-based
Settings: Human immunodeficiency virus 1, MAGI
How it was run: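 HIV-1 infection of MAGI cells, with raltegravir as the MOI-sensitive positive control validating each run. EC50 and EC90 were determined.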

Going from `CC(C)OC(=O)/C(O)=C/C(=O)c1cc(Cc2ccc(F)cc2F)cn(Cc2ccccc2F)c1=O` to `CC(C)OC(=O)/C(O)=C/C(=O)c1cc(Cc2ccc(F)cc2F)cn(Cc2ccc(F)cc2F)c1=O`, the EC50 rises from 9 nM to 46 nM (5.1-fold). The first is the more potent here.

`Cc1ccc(Cn2cc(Cc3cccc(Cl)c3)cc(C(=O)/C=C(\O)C(=O)O)c2=O)cc1` and `O=C(O)/C(O)=C/C(=O)c1cc(Cc2cccc(Cl)c2)cn(Cc2ccc(Cl)cc2)c1=O` are the same in EC50: 2500 nM for the first, 2500 nM for the second.

`O=C(O)/C(O)=C/C(=O)c1cc(Cc2ccccc2F)cn(Cc2ccccc2F)c1=O` and `O=C(O)/C(O)=C/C(=O)c1cc(Cc2ccccc2F)cn(Cc2cccc(F)c2F)c1=O` are within 1.5-fold of each other in EC50: 700 nM for the first, 800 nM for the second.

Going from `O=C(O)/C(O)=C/C(=O)c1cc(Cc2ccc(F)c(Cl)c2)cn(Cc2ccc(F)c(Cl)c2)c1=O` to `O=C(O)/C(O)=C/C(=O)c1cc(Cc2cccc(Cl)c2)cn(Cc2ccc(F)c(Cl)c2)c1=O`, the EC50 falls from 2400 nM to 1200 nM (2-fold).

Compared with `O=C(O)/C(O)=C/C(=O)c1cc(Cc2ccccc2)cn(Cc2cc(Cl)ccc2F)c1=O`, `O=C(O)/C(O)=C/C(=O)c1cc(Cc2cccc(Cl)c2)cn(Cc2ccccc2F)c1=O` is 2.1-fold higher in EC50: 900 nM for the first, 1900 nM for the second.

First: Cc1ccc(Cn2cc(Cc3ccc(F)cc3)cc(C(=O)/C=C(\O)C(=O)O)c2=O)cc1
Second: O=C(O)/C(O)=C/C(=O)c1cc(Cc2ccc(F)cc2)cn(Cc2ccc(F)cc2)c1=O
The EC50 of the first is 2-fold higher: 1600 nM for the first, 800 nM for the second.

Going from `Cc1cccc(Cn2cc(Cc3ccc(F)c(Cl)c3)cc(C(=O)/C=C(\O)C(=O)O)c2=O)c1` to `Cc1ccc(Cn2cc(Cc3ccc(F)c(Cl)c3)cc(C(=O)/C=C(\O)C(=O)O)c2=O)cc1`, the EC50 rises from 2200 nM to over 5000 nM.

Going from `O=C(O)/C(O)=C/C(=O)c1cc(Cc2ccccc2F)cn(Cc2ccc(F)cc2F)c1=O` to `Cc1cc(F)ccc1Cc1cc(C(=O)/C=C(\O)C(=O)O)c(=O)n(Cc2ccccc2F)c1`, the EC50 rises from 600 nM to 1300 nM (2.2-fold).

First: O=C(O)/C(O)=C/C(=O)c1cc(Cc2ccc(F)c(Cl)c2)cn(Cc2ccccc2F)c1=O
Second: O=C(O)/C(O)=C/C(=O)c1cc(Cc2ccc(F)c(Cl)c2)cn(Cc2ccc(F)cc2F)c1=O
The EC50 of the first is 1.6-fold higher: 2200 nM for the first, 1400 nM for the second.

Compared with `O=C(O)/C(O)=C/C(=O)c1cc(Cc2ccccc2F)cn(Cc2cccc(F)c2)c1=O`, `O=C(O)/C(O)=C/C(=O)c1cc(Cc2ccccc2F)cn(Cc2cccc(Cl)c2)c1=O` is 2.7-fold lower in EC50: 1900 nM for the first, 700 nM for the second.

`Cc1ccc(Cn2cc(Cc3ccccc3F)cc(C(=O)/C=C(\O)C(=O)O)c2=O)cc1` and `O=C(O)/C(O)=C/C(=O)c1cc(Cc2ccccc2F)cn(Cc2ccc(F)cc2)c1=O` are within 1.5-fold of each other in EC50: 700 nM for the first, 800 nM for the second.

First: O=C(O)/C(O)=C/C(=O)c1cc(Cc2ccc(F)cc2)cn(Cc2cccc(F)c2F)c1=O
Second: O=C(O)/C(O)=C/C(=O)c1cc(Cc2ccc(F)cc2)cn(Cc2c(F)cccc2F)c1=O
The EC50 of the first is 2-fold lower: 700 nM for the first, 1400 nM for the second. The first is the more potent here.

`O=C(O)/C(O)=C/C(=O)c1cc(Cc2cccc(Cl)c2F)cn(Cc2cccc(Cl)c2)c1=O` and `O=C(O)/C(O)=C/C(=O)c1cc(Cc2cccc(Cl)c2)cn(Cc2cccc(Cl)c2F)c1=O` are within 1.5-fold of each other in EC50: 1500 nM for the first, 1400 nM for the second.

First: O=C(O)/C(O)=C/C(=O)c1cc(Cc2ccccc2)cn(Cc2ccc(F)cc2)c1=O
Second: COc1ccc(Cn2cc(Cc3ccccc3)cc(C(=O)/C=C(\O)C(=O)O)c2=O)cc1
The EC50 of the first is 1.8-fold lower: 1000 nM for the first, 1800 nM for the second.

`O=C(O)/C(O)=C/C(=O)c1cc(Cc2ccc(F)cc2)cn(Cc2cccc(Cl)c2)c1=O` and `O=C(O)/C(O)=C/C(=O)c1cc(Cc2cccc(Cl)c2)cn(Cc2ccc(F)cc2)c1=O` are within 1.5-fold of each other in EC50: 1200 nM for the first, 1400 nM for the second.

Compared with `O=C(O)/C(O)=C/C(=O)c1cc(Cc2ccc(F)c(Cl)c2)cn(Cc2ccc(F)cc2)c1=O`, `O=C(O)/C(O)=C/C(=O)c1cc(Cc2ccc(F)cc2F)cn(Cc2ccc(F)cc2)c1=O` is lower in EC50: over 5000 nM for the first, 600 nM for the second.

`O=C(O)/C(O)=C/C(=O)c1cc(Cc2ccccc2)cn(Cc2cccc(Cl)c2F)c1=O` and `O=C(O)/C(O)=C/C(=O)c1cc(Cc2ccccc2)cn(Cc2cccc(F)c2F)c1=O` are within 1.5-fold of each other in EC50: 700 nM for the first, 900 nM for the second.

`O=C(O)/C(O)=C/C(=O)c1cc(Cc2ccccc2)cn(Cc2ccccc2)c1=O` and `O=C(O)/C(O)=C/C(=O)c1cc(Cc2ccccc2)cn(Cc2cccc(F)c2)c1=O` are within 1.5-fold of each other in EC50: 2100 nM for the first, 2000 nM for the second.

First: Cc1cccc(Cc2cc(C(=O)/C=C(\O)C(=O)O)c(=O)n(Cc3cccc(Cl)c3F)c2)c1
Second: Cc1cccc(Cn2cc(Cc3ccccc3F)cc(C(=O)/C=C(\O)C(=O)O)c2=O)c1
The EC50 of the first is 1.6-fold higher: 1400 nM for the first, 900 nM for the second. The second is the more potent here.

`Cc1cc(F)ccc1Cc1cc(C(=O)/C=C(\O)C(=O)O)c(=O)n(Cc2ccc(F)cc2)c1` and `Cc1cc(F)ccc1Cc1cc(C(=O)/C=C(\O)C(=O)O)c(=O)n(Cc2ccccc2)c1` are within 1.5-fold of each other in EC50: 1000 nM for the first, 1300 nM for the second.

Going from `O=C(O)/C(O)=C/C(=O)c1cc(Cc2cccc(C(=O)O)c2)cn(Cc2ccccc2)c1=O` to `O=C(O)/C(O)=C/C(=O)c1cc(Cc2ccccc2)cn(Cc2ccc(F)c(Cl)c2)c1=O`, the EC50 falls from over 5000 nM to 800 nM. The second is the more potent here.

Going from `O=C(O)/C(O)=C/C(=O)c1cc(Cc2ccc(F)c(Cl)c2)cn(Cc2c(F)cccc2F)c1=O` to `O=C(O)/C(O)=C/C(=O)c1cc(Cc2ccccc2)cn(Cc2c(F)cccc2F)c1=O`, the EC50 falls from 5100 nM to 1500 nM (3.4-fold). The second is the more potent here.

`O=C(O)/C(O)=C/C(=O)c1cc(Cc2ccc(F)cc2)cn(Cc2ccccc2F)c1=O` and `O=C(O)/C(O)=C/C(=O)c1cc(Cc2ccccc2)cn(Cc2ccc(F)cc2F)c1=O` are within 1.5-fold of each other in EC50: 700 nM for the first, 600 nM for the second.

`O=C(O)/C(O)=C/C(=O)c1cc(Cc2ccc(F)cc2F)cn(Cc2ccccc2)c1=O` and `Cc1cccc(Cn2cc(Cc3ccc(F)cc3F)cc(C(=O)/C=C(\O)C(=O)O)c2=O)c1` are within 1.5-fold of each other in EC50: 800 nM for the first, 700 nM for the second.

First: O=C(O)/C(O)=C/C(=O)c1cc(Cc2ccccc2)cn(Cc2ccc(F)c(Cl)c2F)c1=O
Second: O=C(O)/C(O)=C/C(=O)c1cc(Cc2ccccc2)cn(Cc2ccccc2F)c1=O
The EC50 of the first is 1.5-fold lower: 600 nM for the first, 900 nM for the second. The first is the more potent here.

Compared with `COc1ccc(Cc2cc(C(=O)/C=C(\O)C(=O)O)c(=O)n(Cc3ccc(OC)cc3)c2)cc1`, `O=C(O)/C(O)=C/C(=O)c1cc(Cc2ccc(F)cc2)cn(Cc2cccc(F)c2)c1=O` is lower in EC50: over 5000 nM for the first, 1000 nM for the second. The second is the more potent here.

Going from `O=C(O)/C(O)=C/C(=O)c1cc(Cc2cccc(Cl)c2F)cn(Cc2cccc(Cl)c2F)c1=O` to `O=C(O)/C(O)=C/C(=O)c1cc(Cc2ccccc2Cl)cn(Cc2ccc(F)cc2F)c1=O`, the EC50 falls from 2400 nM to 800 nM (3-fold). The second is the more potent here.

`O=C(O)/C(O)=C/C(=O)c1cc(Cc2cccc(Cl)c2)cn(Cc2cccc(Cl)c2)c1=O` and `N#Cc1ccc(Cn2cc(Cc3ccccc3F)cc(C(=O)/C=C(\O)C(=O)O)c2=O)cc1` are the same in EC50: 1100 nM for the first, 1100 nM for the second.

`O=C(O)/C(O)=C/C(=O)c1cc(Cc2ccc(F)cc2F)cn(Cc2ccc(F)cc2F)c1=O` showed an EC50 of 300 nM.

System: not listed separately
Assay: Cytotoxicity against human MAGI cells by MTS assay
Assay type: cell-based
Settings: not given

With `CC(C)OC(=O)/C(O)=C/C(=O)c1cc(Cc2ccc(F)cc2F)cn(Cc2ccccc2F)c1=O` the CC50 was 135 µM.

`CC(C)OC(=O)/C(O)=C/C(=O)c1cc(Cc2ccc(F)cc2F)cn(Cc2ccccc2F)c1=O` showed a CC90 of over 200 µM.

System: not listed separately
Assay: Therapeutic index, ratio of CC50 for human MAGI cells to EC50 for HIV1
Assay type: cell-based
Settings: not given

In the case of `CC(C)OC(=O)/C(O)=C/C(=O)c1cc(Cc2ccc(F)cc2F)cn(Cc2ccccc2F)c1=O`, the “Ratio CC50/EC50” value is reported as 15000.

System: not listed separately
Assay: Cytotoxicity against PBMC
Assay type: cell-based
Settings: human

Molecule `O=C(/C=C(\O)c1nc[nH]n1)c1ccc(Cc2ccc(F)cc2)o1` [S-1360] has a CC50 of 110 µM.

System: Human immunodeficiency virus 1
Assay: Antiviral activity against HIV1 infected in human MT4 cells
Settings: Human immunodeficiency virus 1, MT4

Molecule `O=C(O)C(=O)CC(=O)c1cccn1Cc1ccc(F)cc1` has an EC50 of 1000 nM.
